The nature of data set [1]: Cytotoxicity against mouse RAW264.7 cells assessed as cell viability at 10 uM in presence of LPS measured after 24 hrs by WST assay relative to control. Format: cell-based. Particulars: read-out: Activity. The procedure, abridged:
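Raw264.7 cells, seeded 1 day earlier, were washed into serum-free DMEM and given 100 ng/mL LPS plus compound (10 μM) for 24 h. After the supernatant was removed, wells were refilled with 10% FBS DMEM and WST reagent was added for 20 min at 37 °C. Absorbance was read at 450 nm, and viability is relative to vehicle. At least three independent experiments.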

Data set [2] concerns the target T1, High mobility group protein B1 (Mus musculus) (UniProt P63158).
T1 sequence (whole entry): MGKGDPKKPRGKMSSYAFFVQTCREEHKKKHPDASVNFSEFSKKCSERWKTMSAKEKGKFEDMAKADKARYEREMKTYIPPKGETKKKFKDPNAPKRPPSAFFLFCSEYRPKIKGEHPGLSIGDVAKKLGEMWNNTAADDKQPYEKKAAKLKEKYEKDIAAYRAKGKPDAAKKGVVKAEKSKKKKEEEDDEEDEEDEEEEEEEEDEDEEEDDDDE
The data set is described as follows: Inhibition of HMGB1 translocation from nucleus to cytosol in LPS-stimulated mouse RAW264.7 cells assessed as inhibition of TNF-alpha production at 10 uM measured after 4 hrs by ELISA relative to control. In a few lines: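 Raw264.7 cells in serum-free DMEM were treated with 100 ng/mL LPS and 10 μM compound (final). After 4 h, medium was diluted in 1% BSA/PBS and secreted TNF-α was quantified by ELISA against a standard curve of TNF-α protein. Inhibition is relative to control. At least three independent experiments.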
For orientation: ELISA stands for enzyme-linked immunosorbent assay.

The target in data set [3] is T1, High mobility group protein B1 (Mus musculus). The experiment in a line: Inhibition of HMGB1 translocation from nucleus to cytosol in LPS-stimulated mouse RAW264.7 cells assessed as inhibition of NO release at 10 uM measured after 24 hrs by Griess assay relative to control. In a few lines:
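Raw264.7 cells, seeded 1 day earlier, were moved to serum-free DMEM and exposed to 100 ng/mL LPS with 10 μM compound for 24 h. Supernatant NO was measured with Griess reagent (sulfanilamide/N-(1-naphthyl)ethylenediamine/phosphoric acid) at room temperature, absorbance 548 nm. Inhibition was set against LPS+DMSO wells, blank-corrected, with four control wells. At least three independent experiments.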

Data set [4] has the same target. The data set is described as follows: Inhibition of HMGB1 nuclear translocation in LPS-stimulated mouse RAW264.7 cells assessed as inhibition of IL-6 production at 10 uM pretreated for 1 hr followed by LPS-induction by Western blot analysis. The procedure, abridged: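 Raw264.7 cells were pretreated with 10 μM compound for 1 h, then given 100 ng/mL LPS. IL-6 released into the culture medium was detected by Western blot with ECL chemiluminescence, DMSO as control. At least three independent experiments.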

Data set [5] shares this target. The experiment in a line: Inhibition of HMGB1 nuclear translocation in LPS-stimulated mouse RAW264.7 cells at 20 uM pretreated for 1 hr followed by LPS-induction measured after 2 hrs by Hoechst 33342/TRITC staining based immunofluorescence microscopic method. In a few lines: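 Raw264.7 cells on chambered coverglass were pretreated with 20 μM compound for 1 h, then given 500 ng/mL LPS for 2 h. Cells were fixed in 4% paraformaldehyde, permeabilized with methanol at −20 °C, blocked with 2% BSA, and stained with anti-HMGB1 plus TRITC secondary and Hoechst 33342. Imaged by deconvolution fluorescence microscopy. At least three independent experiments.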

Data set [6] deals with RAW264.7. The data set is described as follows: Cytotoxicity against mouse RAW264.7 cells assessed as reduction in cell viability at >10 uM in presence of LPS measured after 24 hrs by WST assay. Format: cell-based. The note with it: raw264.7, 24 h.

Activity calls are given as the source filed them. The rule behind the calls is not given here.

For the compound `CC1(C)Oc2cc(O)ccc2C2C1=CCn1c(=O)n(-c3ccc(F)cc3)c(=O)n12` (configuration not stated), the viability at 24 h, 10 µM in data set [1] was 109%. Besides, the inhibition came to 44% in data set [2] and 87% in data set [3].

On to `COc1ccc2c(c1O)OC(C)(C)C1=CCn3c(=O)n(-c4ccccc4)c(=O)n3C12` (configuration not stated), for which, in data set [3], the inhibition was 26%.

With `CC1(C)Oc2cc(O)ccc2C2C1=CCn1c(=O)n(Cc3ccccc3)c(=O)n12` (configuration not stated), the viability at 24 h, 10 µM in data set [1] came to 106%. Further, in data set [3], the inhibition amounted to 70%.

As for `COc1ccc(-n2c(=O)n3n(c2=O)C2C(=CC3)C(C)(C)Oc3cc(O)ccc32)cc1` (configuration not stated), the viability at 24 h, 10 µM in data set [1] worked out at 127%. Also, the inhibition in data set [2] was 44%; in data set [3], 89%.

`CC1(C)Oc2cc(O)ccc2C2C1=CCn1c(=O)n(-c3ccc4c(c3)OCO4)c(=O)n12` (configuration not stated): the viability at 24 h, 10 µM in data set [1] worked out at 121%. Also, the inhibition in data set [2] was found to be 46%; in data set [3], 92%. Further, the inhibition result in data set [4] and in data set [5] was “Active” in each case.

In the case of `CC1(C)Oc2cc(O)ccc2C2C1=CCn1c(=O)n(-c3ccccc3I)c(=O)n12` (configuration not stated), the viability at 24 h, 10 µM in data set [1] is 109%. Also, in data set [3], the inhibition came out at 48%.

For the compound `Cc1ccc(-n2c(=O)n3n(c2=O)C2C(=CC3)C(C)(C)Oc3cc(O)ccc32)cc1` (configuration not stated), in data set [1], the viability at 24 h, 10 µM turned out to be 130%. The inhibition came to 45% in data set [2] and 94% in data set [3]. Besides, the inhibition result in data set [4] and in data set [5] was “Active” throughout.

In the case of `CCCCc1ccc(-n2c(=O)n3n(c2=O)C2C(=CC3)C(C)(C)Oc3cc(O)ccc32)cc1` (configuration not stated), the viability at 24 h, 10 µM in data set [1] is 50%. Moreover, the Activity result in data set [6] is “Toxic”. Besides, in data set [3], the inhibition was 99%.

Turning to `COc1cccc(-n2c(=O)n3n(c2=O)C2C(=CC3)C(C)(C)Oc3cc(O)ccc32)c1` (configuration not stated), the viability at 24 h, 10 µM in data set [1] is 118%. In addition, the inhibition in data set [2] was 38%; in data set [3] it was 96%.

For the compound `CC1(C)Oc2ccccc2C2C1=CCn1c(=O)n(-c3ccccc3)c(=O)n12` (configuration not stated), the inhibition in data set [3] came out at 83%.

Turning to `COc1ccc2c(c1)C1C(=CCn3c(=O)n(-c4ccccc4)c(=O)n31)C(C)(C)O2` (configuration not stated), in data set [3], the inhibition was found to be 55%.

For `CC1(C)Oc2cc(O)ccc2C2C1=CCn1c(=O)n(-c3ccc(C(F)(F)F)cc3)c(=O)n12` (configuration not stated), the viability at 24 h, 10 µM in data set [1] worked out at 106%. For the same compound, in data set [6], the Activity entry is listed as “Toxic”. Moreover, the inhibition in data set [3] was 85%.

For the compound `CC1(C)Oc2cc(O)ccc2C2C1CCn1c(=O)n(-c3ccccc3)c(=O)n12` (configuration not stated), in data set [3], the inhibition result is “inactive”.

`COc1ccccc1-n1c(=O)n2n(c1=O)C1C(=CC2)C(C)(C)Oc2cc(O)ccc21` (configuration not stated): the viability at 24 h, 10 µM in data set [1] stood at 115%. The inhibition in data set [3] was determined as 66%.

`CC1(C)Oc2cc(O)ccc2C2C1=CCn1c(=O)n(C3CCCCC3)c(=O)n12` (configuration not stated): the viability at 24 h, 10 µM in data set [1] came out at 117%. Also, the inhibition in data set [3] amounted to 63%.

With `CC1(C)Oc2cc(O)ccc2C2C1=CCn1c(=O)n(-c3ccc(C(C)(C)C)cc3)c(=O)n12` (configuration not stated), the viability at 24 h, 10 µM in data set [1] stood at 105%. The Activity entry in data set [6] is reported as “Toxic”. The inhibition in data set [3] turned out to be 99%.

For the compound `CNc1ccc2c(c1)OC(C)(C)C1=CCn3c(=O)n(-c4ccccc4)c(=O)n3C12` (configuration not stated), the inhibition in data set [3] amounted to 52%.

For the compound `CC(=O)N1CCC2(CC1)Oc1cc(O)ccc1C1C2=CCn2c(=O)n(-c3ccccc3)c(=O)n21` (configuration not stated), the inhibition in data set [3] was 36%.

Regarding `CCCN1CCC2(CC1)Oc1cc(O)ccc1C1C2=CCn2c(=O)n(-c3ccccc3)c(=O)n21` (configuration not stated), in data set [3], the inhibition amounted to 47%.

For the compound `COc1cc2c(cc1OC)C1C(=CCn3c(=O)n(-c4ccccc4)c(=O)n31)C(C)(C)O2` (configuration not stated), the inhibition in data set [3] amounted to 44%.

As for `CC1(C)Oc2cc(F)ccc2C2C1=CCn1c(=O)n(-c3ccccc3)c(=O)n12` (configuration not stated), the inhibition in data set [3] was 79%.

With `CC1(C)Oc2cc(O)ccc2C2C1C=Cn1c(=O)n(-c3ccccc3)c(=O)n12` (configuration not stated), the inhibition entry in data set [3] was “inactive”.

In the case of `COc1ccc2c(c1)OC(C)(C)C1=CCn3c(=O)n(-c4ccccc4)c(=O)n3C12` (configuration not stated), the inhibition in data set [3] is 44%.

One may read the inhibition as the share of the control response that was lost under treatment.

These data come from ChEMBL document CHEMBL4041534, “Treatment of Sepsis Pathogenesis with High Mobility Group Box Protein 1-Regulating Anti-inflammatory Agents” (J Med Chem, 2017).
